Screening results from PubChem BioAssay.
This is a sample that favours compounds with a hit; in the whole collection about 3.8% have one here.
KCNK3 block: human KCNK3 channel inhibitors, primary screen, CHO cells, FluxOR thallium flux, B-score; 0.84% of 340,000 active; FluxOR fluorescence; hits give low values; AID 602410, 2012; B-score at 10 µM; Potassium channel subfamily K member 3 (Homo sapiens), O14649;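 active = B-score under library mean minus 4 SD, starting fluorescence ratio at most library mean plus 5 SD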;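 note: more negative B-score means stronger inhibition of thallium flux through KCNK3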
KCNQ1 act: potentiators or activators of KCNQ1 channel, primary screen, cell-based, thallium flux, high-throughput; B-score at 10 µM; 0.35% of 310,000 active; AID 2648, 2010; CHO-K1 KCNQ1, thallium flux FluxOR fluorescence; hits give high values;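 active = fluorescence ratio B-score, a plate-corrected score, at least three library SD, with initial intensity B-score within 5 SD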
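assay system = CHO-K1 cells stably expressing KCNQ1 | medium = assay buffer, equal DMSO in all wells | timing = 37 °C overnight plating, 90-min dark dye load, 20-min compound pretreatment | measured by = kinetic FluxOR thallium fluorescence, 10-s 1-Hz baseline, 110-s post-stimulus read | measure = fluorescence change relative to baseline, converted to B score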
KCNQ1 block: inhibitors of human KCNQ1 channel, primary screen, cell-based, thallium flux, high-throughput; CHO-K1 KCNQ1, FluxOR thallium flux fluorescence; hits give high values; B-score at 10 µM; 1.3% of 310,000 active; AID 2642, 2010;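 active = compounds whose thallium flux B-score, printed positive for inhibition, exceeds three library SD while starting fluorescence stays within three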;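 note: channel opened by potassium depolarization with thallium stimulus after 20 min compound exposure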
KCNK9 block: KCNK9 potassium channel inhibitors, primary screen, HEK293 cells, thallium flux. Potassium channel subfamily K member 9 (Homo sapiens), Q9NPC2. FluxOR thallium flux fluorescence; hits give low values. B-score at 10 µM. 1.2% of 310,000 active;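 active = ratio B-score over 3 SD below the library mean, with starting fluorescence within 5 SD of its mean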;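 note: negative B-score means less thallium flux so channel inhibition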
Target sequence (Q9NPC2 whole entry, looked up): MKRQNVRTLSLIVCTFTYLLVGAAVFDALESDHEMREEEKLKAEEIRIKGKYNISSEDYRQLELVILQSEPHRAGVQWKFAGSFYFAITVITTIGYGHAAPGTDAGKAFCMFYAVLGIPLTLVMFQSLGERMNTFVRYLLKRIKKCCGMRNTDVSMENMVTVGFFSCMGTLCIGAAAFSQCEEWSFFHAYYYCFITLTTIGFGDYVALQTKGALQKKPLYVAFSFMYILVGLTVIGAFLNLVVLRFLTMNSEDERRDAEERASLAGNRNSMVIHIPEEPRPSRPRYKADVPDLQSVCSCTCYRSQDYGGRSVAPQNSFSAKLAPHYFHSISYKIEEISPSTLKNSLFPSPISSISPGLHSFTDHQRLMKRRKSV
Kir21 inh: inhibitors of mouse Kir2.1 inward-rectifier potassium channel | Inward rectifier potassium channel 2 (Mus musculus), P35561 | HEK293-Kir2.1, FluxOR thallium flux fluorescence; hits give low values | 0.85% of 310,000 active | AID 1672, 2009 | B-score at 10 µM;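 active = fluorescence ratio B-score at or below minus 3 SD of library scores, with starting-brightness B-score within 2 SD, cut at about -4.2 in these data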;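 note: channel flux triggered by added potassium and thallium sulfate stimulus; B-score of peak minus minimum fluorescence over baseline after thallium stimulus; more negative B-score means stronger Kir2.1 block with less thallium influx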
hERG protect: hERG rescue from dofetilide block, primary screen, cell-based, CHO-hERG, FluxOR thallium flux, dofetilide IC70; AID 1511, 2009; dofetilide IC70 present; 0.51% of 310,000 active; activation (rescue from dofetilide block), less the hit threshold, % at 10 µM; Voltage-gated inwardly rectifying potassium channel KCNH2 (Homo sapiens), Q12809;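 active = activation above the mean of controls blocked by dofetilide plus 5 SD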;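 note: thallium influx through hERG after potassium depolarization seen as dye fluorescence rise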
Numbers stand for hits.

COc1ccc(C)cc1NC(=O)c1cccc(-c2ccc(OC(C)=O)cc2)c1 was read as KCNK3 block inactive, KCNQ1 act inactive, KCNQ1 block inactive, KCNK9 block -8.1, Kir21 inh inactive and hERG protect inactive.
O=C(NCCCn1ccnc1)C1CC(c2ccccc2Cl)=NO1 (centres undefined) was read as KCNK3 block inactive, KCNQ1 act inactive, KCNQ1 block inactive, KCNK9 block inactive, Kir21 inh inactive and hERG protect inactive.
`COc1ccc(C2C(C(=O)c3ccco3)=C(O)C(=O)N2CC2CCCO2)cc1OC` (centres undefined) gave KCNK3 block inactive, KCNQ1 act inactive, KCNQ1 block inactive, KCNK9 block inactive, Kir21 inh inactive and hERG protect inactive.
c1ccc(CSc2nnnn2-c2ccc3c(c2)OCCO3)nc1 was read as KCNK3 block inactive, KCNQ1 act inactive, KCNQ1 block inactive, KCNK9 block inactive, Kir21 inh inactive and hERG protect inactive.
For N#Cc1ccsc1NC(=O)CN1CCN(c2ccc(O)cc2)CC1 the results were KCNK3 block inactive, KCNQ1 act inactive, KCNQ1 block inactive, KCNK9 block inactive, Kir21 inh inactive and hERG protect inactive.
`CC(=O)c1cccc([N+](=O)[O-])c1` gave KCNK3 block inactive.
O=C(c1ccc(S(=O)(=O)N2CCCC2)cc1)N1CCN(c2cccc(Cl)c2)CC1 was read as KCNK3 block inactive, KCNQ1 act 9, KCNQ1 block inactive, KCNK9 block inactive, Kir21 inh inactive and hERG protect inactive.
Screening O=C(Nc1cc([N+](=O)[O-])ccc1O)c1cccc([N+](=O)[O-])c1 returned KCNK3 block inactive, KCNQ1 act inactive, KCNQ1 block 7, KCNK9 block inactive, Kir21 inh inactive and hERG protect inactive.
For O=[N+]([O-])c1cccc(-c2ccc(SCc3cccnc3)nn2)c1 the results were KCNK3 block inactive, KCNQ1 act inactive, KCNQ1 block 6, KCNK9 block inactive, Kir21 inh inactive and hERG protect inactive.
For Cc1cccc(C)c1NC(=S)N(C)CCc1ccccn1 the results were KCNK3 block inactive, KCNQ1 act inactive, KCNQ1 block inactive, KCNK9 block inactive, Kir21 inh inactive and hERG protect inactive.
CN(C)CCCN(C(=O)c1ccc2c(c1)OCCO2)c1nc2ccc(Cl)cc2s1 was read as KCNK3 block inactive, KCNQ1 act inactive, KCNQ1 block inactive, KCNK9 block inactive, Kir21 inh -9.87 and hERG protect inactive.
For CCC(Cc1ccccc1)NC(=O)CCc1ccccc1 (centres undefined) the results were KCNK3 block inactive, KCNQ1 act inactive, KCNQ1 block inactive, KCNK9 block inactive, Kir21 inh -5.1 and hERG protect inactive.
`O=[N+]([O-])c1ccc(N2CCN(C(=S)Nc3ccccc3)CC2)cc1` gave KCNK3 block inactive, KCNQ1 act inactive, KCNQ1 block inactive, KCNK9 block inactive, Kir21 inh inactive and hERG protect inactive.
Cc1ccc(NC(=O)C2CCCN2c2nn3c(=O)cc(C)nc3s2)cc1 (centres undefined) was read as KCNK3 block inactive, KCNQ1 act inactive, KCNQ1 block inactive, KCNK9 block inactive, Kir21 inh inactive and hERG protect inactive.
Screening Cc1noc(C)c1S(=O)(=O)Nc1cccc(C(F)(F)F)c1 returned KCNK3 block inactive, KCNQ1 act inactive, KCNQ1 block 6, KCNK9 block inactive, Kir21 inh inactive and hERG protect inactive.
Screening COc1ccc(S(=O)(=O)N2CCCOC2CNC(=O)C(=O)NCCCn2ccnc2)cc1 (centres undefined) returned KCNK3 block inactive, KCNQ1 act inactive, KCNQ1 block inactive, KCNK9 block inactive, Kir21 inh inactive and hERG protect inactive.
Cc1noc(C)c1COc1ccc(C(=O)N2CCCC(C(F)(F)F)C2)cc1 (centres undefined) was read as KCNK3 block inactive, KCNQ1 act inactive, KCNQ1 block inactive, KCNK9 block inactive, Kir21 inh inactive and hERG protect inactive.
`O=S(=O)(Nc1cccc(-n2cnnn2)c1)c1ccccc1C(F)(F)F` gave KCNK3 block inactive, KCNQ1 act inactive, KCNQ1 block inactive, KCNK9 block inactive, Kir21 inh inactive and hERG protect inactive.
Screening Cc1ccc(C2(CCNCc3ccc(N(C)C)cc3)CCOC(C(C)C)C2)cc1 (centres undefined) returned KCNK3 block inactive, KCNQ1 act inactive, KCNQ1 block inactive, KCNK9 block inactive, Kir21 inh -4.7 and hERG protect inactive.
COc1cccc(NC(=O)c2oc3ccccc3c2NC(=O)c2ccc3c(c2)OCO3)c1 was read as KCNK3 block inactive, KCNQ1 act inactive, KCNQ1 block inactive, KCNK9 block -7.9, Kir21 inh inactive and hERG protect inactive.
`Cc1ccc(C(C)C)c(OCc2n[nH]c(=S)o2)c1` gave KCNK3 block inactive, KCNQ1 act 8, KCNQ1 block inactive, KCNK9 block inactive, Kir21 inh inactive and hERG protect inactive.
`Cc1ccc(NC(=S)NCC(C)CSc2ccc(Cl)cc2)cc1` (centres undefined) gave KCNK3 block inactive, KCNQ1 act inactive, KCNQ1 block 8, KCNK9 block inactive, Kir21 inh inactive and hERG protect inactive.
Screening CCN(CC)C(=O)[C@H]1C[C@H](CC(=O)NC/C=C(\C)CCC=C(C)C)C(=O)N2CCc3c([nH]c4cc(CCC(=O)N(C)C)ccc34)[C@]12C returned KCNK3 block inactive.
Screening Cc1onc(-c2c(Cl)cccc2Cl)c1C(=O)ONC(=O)c1ccccc1 returned KCNK3 block inactive, KCNQ1 act inactive, KCNQ1 block inactive, KCNK9 block inactive, Kir21 inh -5.24 and hERG protect inactive.
Screening CCCCNC(=S)N1CCC(Cc2ccccc2)CC1 returned KCNK3 block inactive, KCNQ1 act inactive, KCNQ1 block inactive, KCNK9 block inactive, Kir21 inh inactive and hERG protect inactive.
`COC(=O)c1sccc1NC(=S)N1CCN(c2ccccc2)CC1` gave KCNK3 block inactive, KCNQ1 act inactive, KCNQ1 block inactive, KCNK9 block inactive, Kir21 inh inactive and hERG protect inactive.
CC(=O)n1cc([C@@H]2C=C(C(=O)NCc3ccccc3)O[C@H](OCCCCO)C2)c2ccccc21 was read as KCNK3 block inactive, KCNQ1 act inactive, KCNQ1 block inactive, KCNK9 block inactive, Kir21 inh inactive and hERG protect inactive.
Screening Cc1noc(C)c1NC(=O)N(C)C[C@H]1Oc2ccc(NC(=O)Nc3ccc(C(F)(F)F)cc3)cc2C(=O)N([C@H](C)CO)C[C@@H]1C returned KCNK3 block inactive.
